Reference: ChEMBL document CHEMBL3352082, “Pyrazole derivatives as potent inhibitors of c-Jun N-terminal kinase: synthesis and SAR studies” (Bioorg Med Chem, 2014)

Tests used:
[1] = biological target: c-Jun N-terminal kinase, JNK (Homo sapiens, UniProt P45983+P53779+P45984); assay: Inhibition of JNK (unknown origin); format: protein assay
Rattus norvegicus [2] = assay: Antiinflammatory activity in po dosed rat paw edema model assessed as inhibition of carrageenan-induced paw edema administered 1 hr prior to carrageenan challenge measured after 1 hr
Rattus norvegicus [3] = assay: Antiinflammatory activity in po dosed rat paw edema model assessed as inhibition of carrageenan-induced paw edema administered 1 hr prior to carrageenan challenge measured after 2 hrs
Rattus norvegicus [4] = assay: Antiinflammatory activity in po dosed rat paw edema model assessed as inhibition of carrageenan-induced paw edema administered 1 hr prior to carrageenan challenge measured after 4 hrs
[5] = biological target: Mitogen-activated protein kinase 8 (Homo sapiens, UniProt P45983); assay: Inhibition of FLAG-tagged JNK-1 (unknown origin) transfected in African green monkey COS cells by SDS-PAGE analysis; format: cell-based
Chain of Mitogen-activated protein kinase 8 (P45983 whole entry): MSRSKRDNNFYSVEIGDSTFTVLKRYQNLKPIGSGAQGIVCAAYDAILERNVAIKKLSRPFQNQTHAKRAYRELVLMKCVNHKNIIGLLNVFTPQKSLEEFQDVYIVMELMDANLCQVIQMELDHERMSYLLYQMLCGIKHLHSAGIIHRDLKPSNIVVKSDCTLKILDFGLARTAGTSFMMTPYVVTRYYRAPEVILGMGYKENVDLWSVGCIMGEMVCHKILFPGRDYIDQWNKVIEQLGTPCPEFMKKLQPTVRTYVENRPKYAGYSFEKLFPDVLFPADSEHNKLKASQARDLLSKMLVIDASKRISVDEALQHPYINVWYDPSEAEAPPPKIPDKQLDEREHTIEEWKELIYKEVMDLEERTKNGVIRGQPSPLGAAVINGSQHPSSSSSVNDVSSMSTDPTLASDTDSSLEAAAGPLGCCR
How it was run: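 COS cells transfected with FLAG-tagged JNK-1 and exposed to 0.5 M sorbitol for 30 min to activate JNK-1. FLAG-JNK immunoprecipitated with GST-ATF2 substrate, and the precipitate pretreated with compound and incubated in buffer B. Phosphorylated substrate separated by SDS–PAGE, visualized by autoradiography and quantified by Cerenkov counting through a kinase profiler service.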

Rattus norvegicus [6] = assay: Antiinflammatory activity in po dosed rat paw edema model assessed as inhibition of carrageenan-induced paw edema administered 1 hr prior to carrageenan challenge measured after 3 hrs
Rattus norvegicus [7] = assay: Antiinflammatory activity in po dosed rat paw edema model assessed as inhibition of carrageenan-induced paw edema […] measured after 4 hrs; format: functional
How it was run: (§1)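 Rats given test compounds as an oral suspension; 1 h later 1% carrageenan injected into the subplantar region of the right paw. Paw volume read by digital plethysmometer at 1, 2, 3 and 4 h. Reported as mean paw volume (mL) ± SEM with % inhibition; significance p <0.01 / p <0.05. Method after Winter et al.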

Rattus norvegicus [8] = assay: Antiinflammatory activity in po dosed rat paw edema model assessed as inhibition of carrageenan-induced paw edema […] measured after 1 hr; format: functional; how it was run: as §1
Rattus norvegicus [9] = assay: Antiinflammatory activity in po dosed rat paw edema model assessed as inhibition of carrageenan-induced paw edema […] measured after 2 hrs; format: functional; how it was run: as §1
Rattus norvegicus [10] = assay: Antiinflammatory activity in po dosed rat paw edema model assessed as inhibition of carrageenan-induced paw edema […] measured after 3 hrs; format: functional; how it was run: as §1
Rattus norvegicus [11] = assay: Antiinflammatory activity in rat paw edema model assessed as inhibition of carrageenan-induced paw edema at 50 mg/kg, po administered 1 hr post carrageenan challenge measured after 1 hr; format: functional; conditions: in the assay text read “1 hr prior to carrageenan challenge” for “1 hr post carrageenan challenge”; how it was run: as §1
Rattus norvegicus [12] = assay: Antiinflammatory activity in rat paw edema model assessed as inhibition of carrageenan-induced paw edema at 50 mg/kg, po administered 1 hr prior to carrageenan challenge measured after 4 hrs
Rattus norvegicus [13] = assay: Antiinflammatory activity in rat paw edema model assessed as inhibition of carrageenan-induced paw edema at 50 mg/kg, po administered 1 hr post carrageenan challenge measured after 2 hrs; format: functional; conditions: in the assay text read “1 hr prior to carrageenan challenge” for “1 hr post carrageenan challenge”; how it was run: as §1
Rattus norvegicus [14] = assay: Antiinflammatory activity in rat paw edema model assessed as inhibition of carrageenan-induced paw edema at 50 mg/kg, po administered 1 hr post carrageenan challenge measured after 3 hrs; format: functional; conditions: in the assay text read “1 hr prior to carrageenan challenge” for “1 hr post carrageenan challenge”; how it was run: as §1

IC50 [5]	Structure (SMILES)	inhibition (INH) (Rattus norvegicus [2])	inhibition (INH) (Rattus norvegicus [3])	inhibition (INH) (Rattus norvegicus [4])	inhibition (INH) (Rattus norvegicus [6])	also measured
	c1ccc2c(-c3ccncc3)n[nH]c2c1					pIC50 [1]: 5.8
9.6 µM	O=C(Nc1ccccc1)c1cc(-c2ccccc2)[nH]n1	32.48%	35.02%	30.58%	45.64%	
6.2 µM	O=C(Nc1cc(Cl)ccc1Cl)c1cc(-c2ccccc2)[nH]n1	31.02%	40.16%	18.9%	45.47%	
9.8 µM	O=C(Nc1ccc([N+](=O)[O-])cc1)c1cc(-c2ccccc2)[nH]n1	89.24%	94.31%	68.7%	92.56%	
8.1 µM	COc1ccc(NC(=O)c2cc(-c3ccccc3)[nH]n2)cc1	33.3%	79.54%	66.44%	81.08%	
	O=C(Nc1ccc(O)cc1)c1cc(-c2ccccc2)[nH]n1	22.11%	43.24%	16.64%	23.28%	
5.9 µM	O=C(Nc1ccc(Br)cc1)c1cc(-c2ccccc2)[nH]n1	42.16%	46.31%	38.22%	51.4%	
3.1 µM	O=C(Nc1ccc(Cl)c(F)c1)c1cc(-c2ccccc2)[nH]n1	68.81%	72.7%	64.22%	90.54%	
11.9 µM	Cc1cc(C)c(NC(=O)c2cc(-c3ccccc3)[nH]n2)c(C)c1	53.65%	45.6%	26.8%	44.24%	
6.9 µM	CC(=O)c1cccc(NC(=O)c2cc(-c3ccccc3)[nH]n2)c1	41.3%	56.7%	56.8%	74.32%	
9.1 µM	O=C(NCc1ccccc1)c1cc(-c2ccccc2)[nH]n1	35.48%	53.4%	25.66%	48.64%	
5.8 µM	O=C(NCc1ccc(Cl)c(Cl)c1)c1cc(-c2ccccc2)[nH]n1	45.16%	44.31%	10.11%	27.02%	
2.9 µM	O=C(NCc1ccc(F)cc1)c1cc(-c2ccccc2)[nH]n1	67.86%	70.27%	54.66%	75.27%	
6.1 µM	COc1ccc(CNC(=O)c2cc(-c3ccccc3)[nH]n2)cc1	41.93%	39.77%	16.46%	32.43%	
5.8 µM	COc1ccc(CNC(=O)c2cc(-c3ccccc3)[nH]n2)cc1OC	54.83%	46.59%	24.8%	43.24%	
2.8 µM	O=C(NCc1ccco1)c1cc(-c2ccccc2)[nH]n1	73.11%	81.81%	66.33%	91.89%	
3.2 µM	COc1ccc(-c2cc(NC(=O)c3cc(-c4ccccc4)[nH]n3)no2)cc1	68.81%	72.72%	71.66%	90.54%	
	CC(C)(C)c1cc(NC(=O)c2cc(-c3ccccc3)[nH]n2)no1	68.6%	70.6%	41.7%	52.8%	
2.9 µM	O=C(Nc1ccc2[nH]c(S)nc2c1)c1cc(-c2ccccc2)[nH]n1	94.62%	95.45%	74.15%	91.62%	
6.8 µM	O=C(Nc1nccs1)c1cc(-c2ccccc2)[nH]n1	45.31%	51.06%	31.4%	54.65%	
6.2 µM	O=C(NC1CC1)c1cc(-c2ccccc2)[nH]n1	69.89%	85.22%	55.87%	88.13%	
	CC(NC(=O)c1cc(-c2ccccc2)[nH]n1)c1cccc2ccccc12 (configuration not stated)					inhibition (INH) (Rattus norvegicus [7]): 50.64%; inhibition (INH) (Rattus norvegicus [8]): 61.29%; inhibition (INH) (Rattus norvegicus [9]): 73.86%; inhibition (INH) (Rattus norvegicus [10]): 74.32%
8.9 µM	O=C(Nc1ccccn1)c1cc(-c2ccccc2)[nH]n1	33.3%	79.54%	64.26%	81.08%	
	O=C(O)Cc1ccccc1Nc1c(Cl)cccc1Cl [DICLOFENAC SODIUM]					inhibition in vivo at 50 mg/kg (Rattus norvegicus [11]): 23%; inhibition in vivo at 50 mg/kg (Rattus norvegicus [12]): 51%; inhibition in vivo at 50 mg/kg (Rattus norvegicus [13]): 36%; inhibition in vivo at 50 mg/kg (Rattus norvegicus [14]): 47%
